{"data": "Results pooled from the literature", "target": "Vascular endothelial growth factor receptor 2 (KDR, Homo sapiens, UniProt P35968)", "note": "Protocols differ between the studies behind these lines."}
{"Compound": "O=c1[nH]c2ccccc2n1C1CCN(Cc2ccc(-c3[nH]c4cc5ncnc5cc4nc3-c3ccccc3)cc2)CC1", "test": "cell-free assay", "conditions": "0.5 µM", "measurement": "remaining signal", "result": "90.9%"}
{"Compound": "C#Cc1n[nH]c2c(-c3cn([C@@H](C)c4ccccc4)c(=O)[nH]c3=O)cc(F)cc12", "test": "enzyme activity, inhibitor", "conditions": "0.1 µM", "measurement": "inhibition", "result": "5.3%"}
{"Compound": "Cc1nn(C)cc1-c1nc2c(N3CCN(Cc4ccc(Cl)cc4)CC3)c(Cl)cnc2[nH]1", "test": "binding, competition with immobilised ligand", "conditions": "1 µM", "measurement": "remaining binding", "result": "12%"}
{"Compound": "Cn1cc(-c2cc(F)cc(N3CCn4c(cc5c4CCCC5)C3=O)c2CO)cc(Nc2ccc(N3CCN(C4COC4)CC3)cn2)c1=O", "test": "enzyme activity, inhibitor", "conditions": "0.1 µM", "measurement": "inhibition", "result": "12%"}
{"Compound": "Cn1cncc1[C@](O)(COc1ccc(C#N)cc1-c1ccc(OC(F)(F)F)cc1)c1ccc(C#N)cc1", "test": "cell-free assay, competition with immobilised ligand", "conditions": "1 µM", "measurement": "remaining binding", "result": "96%"}
{"Compound": "COc1ccc2c(c1)/C(=C/c1cnc[nH]1)C(=O)N2", "test": "cell-free assay", "conditions": "0.5 µM", "measurement": "remaining signal", "result": "78.7%"}
{"Compound": "COc1ncccc1-c1cnn2ccc(N3CCN(C(=O)OC(C)C)CC3)nc12", "test": "binding, competition with immobilised ligand", "conditions": "1 µM", "measurement": "remaining binding", "result": "100%"}
{"Compound": "C#Cc1n[nH]c2c(-c3cn([C@@H](C)c4ccccn4)c(=O)[nH]c3=O)cc(F)cc12", "test": "enzyme activity, inhibitor", "conditions": "0.1 µM", "measurement": "inhibition", "result": "6.6%"}
{"Compound": "COCc1c(-c2cc3cc(C)cc(OC)c3s2)c2c(N)ncnn2c1CN1CCNC(=O)C1", "test": "cell-free assay, competition with immobilised ligand", "conditions": "1 µM", "measurement": "inhibition", "result": "81%"}
{"Compound": "Nc1ncc(-c2nc(N3CCOCC3)nc(N3CCOCC3)n2)c(C(F)F)n1", "test": "cell-free assay, competition with immobilised ligand", "conditions": "10 µM", "measurement": "remaining binding", "result": "41%"}
